Results pooled from the literature.
Action: inhibitor
MET: Hepatocyte growth factor receptor (MET, Homo sapiens, UniProt P08581)
MET M1250T: Hepatocyte growth factor receptor (MET, Homo sapiens, UniProt P08581, M1250T)

SMILES | target | test | system | setting | inhibition
CNc1cccc2cc(C(=O)Nc3ccc(C(=O)O)cc3)c(=O)[nH]c12 | MET | enzyme activity | – | 10 µM | 1.4%
CN(C)C1CCN(CC#Cc2nn(C3CCCC3)c3nc(NCc4ccccc4)ncc23)C1 (stereo not shown) | MET | enzyme activity, FRET | – | 10 µM | 72%
COc1cc2nccc(Oc3ccc(NC(=O)c4c5n(n(-c6ccc(F)cc6)c4=O)CCCC5)cc3)c2cc1OC | MET | enzyme activity | – | 0.1 µM | 98%
O=C(CSc1nc2nccnc2c(=O)n1CCc1ccccc1)Nc1nccs1 | MET | enzyme activity | – | 10 µM | -2%
CNC(=O)c1cc(Oc2ccc(NC(=O)Nc3ccc(Cl)c(C(F)(F)F)c3)cc2)ccn1 | MET | enzyme activity | – | 0.3 µM | -22%
CNC(=O)c1cc2c(Oc3ccc(NC(=O)C4(C(=O)Nc5ccc(F)cc5)CC4)cc3)ccnc2cc1OC | Hepatocyte growth factor receptor (MET, Homo sapiens, UniProt P08581, Y1230C) | enzyme activity, radiometric | – | 1 µM | 100%
COc1cc2ncnc(Nc3ccc(Oc4ccccc4)c(C)c3C)c2cc1OC | MET M1250T | enzyme activity | – | 1 µM | -2%
CNc1cc(Oc2cc(C(=O)Nc3cc(N4CCN(C)CC4)cc(C(F)(F)F)c3)ccc2C)ncn1 | MET | target engagement in cells, chemoproteomics | Huh-7 | 1 µM | -18.4%
COc1cc2ncnc(Nc3ccc(Oc4ccccc4)cc3C)c2cc1OC | MET M1250T | enzyme activity | – | 1 µM | -1%
CC/C(=N\NC(=O)NCc1cccc(O)c1)c1ccc(O)c(C)c1O | MET M1250T | enzyme activity | – | 0.1 µM | -0.2%
